Source: PubChem (several laboratories)
TAAR1 ag – agonists of human TAAR1; Q96RJ0; CHO RD-HGA16 TAAR1, Fluo-8 calcium fluorescence; vehicle wells 0%, saturating PEA agonist 100%; activation, % at 3 µM; 0.99% of 360,000 active; AID 624467;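 active = activation above the mean activation of all test compounds in the run plus 3 SD, cut at about 38% in these data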
Target sequence (Q96RJ0 whole entry, looked up): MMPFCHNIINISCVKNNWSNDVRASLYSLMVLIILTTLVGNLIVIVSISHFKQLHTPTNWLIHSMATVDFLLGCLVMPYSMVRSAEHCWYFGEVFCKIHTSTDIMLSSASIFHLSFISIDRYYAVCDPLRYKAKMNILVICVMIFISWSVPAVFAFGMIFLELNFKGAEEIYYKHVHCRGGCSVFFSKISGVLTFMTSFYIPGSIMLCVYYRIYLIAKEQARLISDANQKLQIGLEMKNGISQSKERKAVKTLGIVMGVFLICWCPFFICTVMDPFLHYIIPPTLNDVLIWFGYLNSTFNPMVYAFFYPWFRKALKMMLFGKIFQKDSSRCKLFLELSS
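Test system: RD-HGA16 (CHO) cells co-expressing Gα16 and hTAAR1 | Doses: Single dose, 3 µM | Schedule: 17-24 h seeding, 75 min 37 °C dye, 30 min RT | Evaluation: % activation from peak over basal fluorescence ratio, DMSO-to-PEA scaled | Technique: Kinetic Fluo-8 calcium fluorescence | Benchmarks: Low control DMSO, high control PEA (EC100)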
CHO parental Ca – counter-screen: ATP calcium response change in parental CHO cells; AID 463079; inhibition, % at 5.6 µM; parental CHO-K1, ATP-induced calcium, Fluo-8 fluorescence; 0.63% of 330,000 active;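 active = inhibition above that plate's mean sample inhibition plus 3 SD, cut at about 26% in these data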
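Measured by: calcium-sensitive Fluo-8 fluorescence / Test system: CHO parental line / Controls: ATP-challenged DMSO wells low, unchallenged DMSO wells high / Measure: % inhibition / Compound: single nominal dose of 5.6 µM per compound / Replicates: single well per compound, no replicates / Reagent: ATP as calcium-mobilizing challenge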
TAAR1 antagonist – antagonists of human TAAR1 | Q96RJ0 | CHO RD-HGA16 TAAR1, Fluo-8 calcium fluorescence, antagonist | inhibition, % at 3 µM | 1.5% of 360,000 active | AID 624466;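 active = inhibition above a per-plate cutoff, the mean inhibition of test compounds on that plate plus 3 SD, cut at about 49% in these data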
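Test system: hTAAR1-expressing CHO RD-HGA16 cells, Gα16-coupled; Probe or stimulus: EC80 β-phenethylamine stimulus; Compound dosing: single nominal final test compound concentration of 3 µM; Timing: 140 s kinetic read after compound, 140 s after agonist; Signal: Fluo-8 calcium-sensitive fluorescence; Measure: % inhibition of agonist calcium response; Controls: DMSO and EC80 PEA controls.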
OX1R antag-1 – OX1R (human) antagonism; 1.8% of 330,000 active; inhibition, % at 6.6 µM; O43613; OX1R-expressing cells, FRET antagonist read-out; in the data active = inhibition mostly above about 38%, no sharp cut-off; inactive = mostly below about 40%
OX1R antag-2 – antagonists of human orexin 1 receptor; O43613; inhibition, % at 5 µM; 0.43% of 330,000 active; CHO/OX1R cells, Fluo-8 calcium fluorescence, orexin A;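 active = inhibition above its plate's threshold, mean inhibition of all tested compounds on the plate plus 3 SD, cut at about 37% in these data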
NTR1 agonist – agonists of human neurotensin receptor NTR1; P30989; NTR1-U2OS beta-arrestin-GFP spot imaging, agonist mode; activation, % at 20 µM; 0.17% of 330,000 active;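 active = activation at or above 40% of the spot to cytoplasm intensity ratio, with at least 20 cells analyzed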
Large screens that a line does not name were inactive. An excerpt weighted towards active compounds, which were near 4% of everything screened.

O=C(Nc1ccc(N2CCN(C(=O)c3ccccc3)CC2)c(Cl)c1)c1ccco1	none
CCC(=O)N1CCc2cc(Br)cc(S(=O)(=O)NCc3ccccc3OC)c21	none
COc1cccc(N=Nc2c(=O)[nH]n3c(C)cc(C)nc23)c1	OX1R antag-1 63.8
CCN(CC(=O)Nc1cc(Cl)ccc1C)c1ncnc2sc(C)c(C)c12	none
Oc1cc(NCCN2CCOCC2)cc2cccnc12	OX1R antag-1 54.5
Cc1cc(SCC(=O)c2ccc(O)c(O)c2)nc2ccccc12	none
Fc1ccccc1CN1CCCN(C(=S)Nc2cccc(Cl)c2)C1	CHO parental Ca 40
CN(Cc1c(C(=O)N/N=C/c2cccc(F)c2)nnn1-c1nonc1N)C1CCCCC1	none
Cc1cc(=O)[nH]c(SCC(=O)NC2CCCCC2)n1	none
CN1C(c2ccccc2)CC(C)(O)CC1c1ccccc1 (stereo not given)	none (no result: CHO parental Ca, OX1R antag-1, OX1R antag-2, NTR1 agonist)
CCn1c2ccccc2c2cc(NC(=O)c3cccc([N+](=O)[O-])c3)ccc21	OX1R antag-1 76
Oc1c(Cl)cc(Cl)cc1Sc1cc(Cl)cc(Cl)c1O	CHO parental Ca 101, OX1R antag-1 60, OX1R antag-2 73 (no result: TAAR1 ag, TAAR1 antagonist)
O=C(Cc1cccc(NC(=O)C2CCCN(C(=O)C3CCCC3)C2)c1)Nc1cccc(C(=O)N2CCOCC2)c1 (stereo not given)	none (no result: CHO parental Ca, OX1R antag-1, OX1R antag-2, NTR1 agonist)
C[C@H](CO)N1C[C@H](C)[C@H](CN(C)C(=O)Nc2ccc(N3CCCCC3)cc2)OCc2cnnn2CCCC1=O	none (no result: CHO parental Ca, OX1R antag-1, OX1R antag-2, NTR1 agonist)
Cc1ccc(CN2CCCN(Cc3ccc(F)cc3Cl)S2(=O)=O)cc1	CHO parental Ca 47
CN(C)c1ccc(C(CNS(=O)(=O)c2ccc([N+](=O)[O-])cc2)N2CCCC2)cc1 (stereo not given)	OX1R antag-1 71
CC12CCC3c4ccc(OCCCO)c([N+](=O)[O-])c4CCC3C1CCC2=O (stereo not given)	none (no result: CHO parental Ca, OX1R antag-1, OX1R antag-2, NTR1 agonist)
Cc1ccc(-c2n[nH]c(=S)nc2-c2ccc(C)cc2)cc1	none (no result: NTR1 agonist)
Cc1cc(C)c(N=C2C(=O)Nc3ccccc32)c(C)c1	OX1R antag-1 38
CN1CCN(CCC(=O)N/N=C/c2cc([N+](=O)[O-])ccc2OC(F)F)CC1	none
O=C(CSc1n[nH]c(-c2cccs2)n1)NCCc1ccccc1	none
Cc1cc(C)cc(NC(=O)CSc2ccc(-c3cccs3)nn2)c1	OX1R antag-1 62.2
COC(=O)[C@]1(CC(C)C)NC=C(C(=O)c2ccccc2)[C@@H]1c1cccc(C(F)(F)F)c1	none (no result: CHO parental Ca, OX1R antag-1, OX1R antag-2, NTR1 agonist)
CC(=O)N1CCN(c2ccc(NC(=O)C(C)Oc3ccc(Cl)cc3Cl)cc2)CC1 (stereo not given)	none
CCn1nc(C)c(CNC(=O)C2CCC(=O)N(Cc3ccc(Cl)cc3)C2)c1C (stereo not given)	none
CC(C)(C)C1CCC(=NNc2ccc(S(N)(=O)=O)cc2[N+](=O)[O-])CC1 (stereo not given)	none
Cn1cc(S(=O)(=O)N2CCc3ccccc32)cc1C(=O)NC(C)(C)C	CHO parental Ca 33
CCC(CC)N=C1NS(=O)(=O)c2cc([N+](=O)[O-])ccc21	OX1R antag-1 55
O=C(Nc1nccs1)C1CCCN1S(=O)(=O)c1ccc(Cl)cc1 (stereo not given)	none
CCc1cc2c(COC(=O)CCNS(=O)(=O)c3cccc(C(F)(F)F)c3)cc(=O)oc2cc1O	TAAR1 antagonist 53
O=C(N[C@H](C(=O)N1CCC[C@H]1C(=O)NCCc1ccccc1Cl)c1ccccc1)C1CC1	none (no result: CHO parental Ca, OX1R antag-1, OX1R antag-2, NTR1 agonist)
CCOc1cc(C#N)ccc1OCC(=O)N1CCN(C(=O)c2cccs2)CC1	none
CCC(=O)NC(c1cc(Cl)c2ccccc2c1O)C1CC1 (stereo not given)	OX1R antag-1 63
c1ccc2c(c1)OCC(CNc1ncnc3sccc13)O2 (stereo not given)	CHO parental Ca 68 (no result: NTR1 agonist)
O=C(Nc1ccccc1)C(=O)c1c[nH]c2ccccc12	none
CN(CC(=O)Nc1c(Cl)cccc1Cl)C(=O)c1cc(-c2cccs2)nn1-c1ccccc1	none
CCN(CC(=O)Nc1ccc(NC(C)=O)cc1)C(=O)/C=C/c1cn(-c2ccccc2)nc1-c1cccs1	TAAR1 antagonist 58
COc1cc(SC#N)ccc1N=Cc1c(C)[nH]n(-c2ccc(C)c(C)c2)c1=O	CHO parental Ca 96, TAAR1 antagonist 87, OX1R antag-2 96
